According to ChEMBL document CHEMBL1221219, “Selective blockade of 2-arachidonoylglycerol hydrolysis produces cannabinoid behavioral effects” (Nat Chem Biol, 2009):
Active and inactive are the calls of the source.

Experiments:
[1] = target: Cannabinoid receptor 2 (Homo sapiens) (UniProt P34972); assay: Displacement of [3H]CP-55940 from CB2 expressed in CHO cells after 90 mins by liquid scintillation; type: cell-based
Mus musculus [2] = assay: Inhibition of DPP9 in C57B1/6J mouse brain membrane at 16 mg/kg, ip after 4 hrs by competitive activity-based protein profiling-MudPIT method; type: functional, organism-based; design: dose 16 mg/kg
Procedure, shortened: (§1)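 Mice were dosed 16 mg kg^-1 i.p. or vehicle and killed at 4 h. Brain membrane proteomes were labelled with FP-biotin, avidin-enriched, trypsin-digested on bead, analysed by multidimensional LC-MS and identified by SEQUEST.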

Mus musculus [3] = assay: Inhibition of MAGL in orally dosed C57B1/6J mouse brain membrane after 4 hrs; type: functional, organism-based
Procedure, shortened: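 Oral dosing used male C57Bl/6J mice (6-8 weeks) given inhibitor in PEG300 vehicle at 4 ul g^-1, handled as for i.p. dosing. Brains were taken 4 h later for analysis of brain membrane hydrolase activity.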

[4] = target: T1, Cytosolic phospholipase A2 (Homo sapiens) (UniProt P47712); assay: Inhibition of recombinant cPLA2 4a expressed in HEK293 cells at 20 uM by FP-rhodamine labeling method; type: cell-based
T1 sequence (whole entry): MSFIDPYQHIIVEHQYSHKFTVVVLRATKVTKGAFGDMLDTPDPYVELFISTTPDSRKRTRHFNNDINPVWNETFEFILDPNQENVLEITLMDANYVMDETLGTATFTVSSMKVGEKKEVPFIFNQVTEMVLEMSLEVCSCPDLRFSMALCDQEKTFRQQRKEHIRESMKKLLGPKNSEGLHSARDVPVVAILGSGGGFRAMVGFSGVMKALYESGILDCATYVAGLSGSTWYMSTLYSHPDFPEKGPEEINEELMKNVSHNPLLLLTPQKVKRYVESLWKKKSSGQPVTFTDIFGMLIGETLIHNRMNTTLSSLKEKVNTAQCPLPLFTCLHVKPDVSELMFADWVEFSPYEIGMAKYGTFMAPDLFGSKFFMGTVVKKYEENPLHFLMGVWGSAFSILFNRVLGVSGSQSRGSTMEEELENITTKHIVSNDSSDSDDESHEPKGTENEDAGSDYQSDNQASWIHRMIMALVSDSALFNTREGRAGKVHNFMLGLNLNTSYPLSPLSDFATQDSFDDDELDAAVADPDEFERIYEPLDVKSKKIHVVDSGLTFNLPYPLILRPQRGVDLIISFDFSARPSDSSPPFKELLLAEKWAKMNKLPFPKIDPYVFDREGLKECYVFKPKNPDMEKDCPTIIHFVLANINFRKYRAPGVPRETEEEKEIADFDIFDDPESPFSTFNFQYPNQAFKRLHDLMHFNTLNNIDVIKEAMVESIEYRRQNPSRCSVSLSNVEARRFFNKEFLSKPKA

Mus musculus [5] = assay: Inhibition of FAAH in C57B1/6J mouse brain membrane at 16 mg/kg, ip after 4 hrs by competitive activity-based protein profiling-MudPIT method; type: functional, organism-based; design: dose 16 mg/kg
Procedure, shortened: (§2)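 After i.p. dosing in 4:1 PEG300:Tween80, male C57Bl/6J mice were killed at 4 h. Brain membrane proteomes from treated and vehicle mice were labelled with FP-biotin. Labelled proteins were enriched on avidin, digested on-bead with trypsin and analysed by multidimensional LC-MS. Proteins were identified by SEQUEST, and dosed samples were compared with vehicle.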

Mus musculus [6] = assay: Inhibition of FAAH in C57B1/6J mouse brain membrane assessed as elevated level of N-acylethanolamine at 10 mg/kg, ip by competitive activity-based protein profiling method; type: functional, organism-based; design: dose 10 mg/kg
Mus musculus [7] = assay: Inhibition of APT2 in C57B1/6J mouse brain membrane at 16 mg/kg, ip after 4 hrs by competitive activity-based protein profiling-MudPIT method; type: functional, organism-based; design: dose 16 mg/kg; procedure, shortened: as §1
Mus musculus [8] = assay: Inhibition of AChE in C57B1/6J mouse brain membrane at 16 mg/kg, ip after 4 hrs by competitive activity-based protein profiling-MudPIT method; type: functional, organism-based; design: dose 16 mg/kg; procedure, shortened: as §1
Mus musculus [9] = assay: Analgesic activity against CB1 receptor deficient C57B1/6J mouse at 16 mg/kg, ip; type: functional, organism-based; design: dose 16 mg/kg
Procedure, shortened: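 Male C57Bl/6J mice, 6-8 weeks, 20-26 g, given 16 mg kg^-1 i.p. in 4:1 v/v PEG300:Tween80 at 4 μl g^-1; vehicle controls received PEG300:Tween80 alone. Cannabinoid effects were scored in the tetrad test.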

Mus musculus [10] = assay: Visceral analgesic activity against C57B1/6J mouse assessed as inhibition of acetic acid-induced writhing response for 20 mins at 16 mg/kg, ip pretreated 2 hr before acetic acid challenge; type: functional, organism-based; design: dose 16 mg/kg
Procedure, shortened: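 Male C57Bl/6J mice (6-8 weeks) dosed 16 mg kg^-1 i.p. in 4:1 v/v PEG300:Tween80, with vehicle controls. Assessed in the tetrad test for cannabinoid effects or in the acetic acid-induced abdominal stretching assay.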

Mus musculus [11] = assay: Inhibition of FAS in C57B1/6J mouse brain membrane at 16 mg/kg, ip after 4 hrs by competitive activity-based protein profiling-MudPIT method; type: functional, organism-based; design: dose 16 mg/kg; procedure, shortened: as §2
[12] = target: T2, Diacylglycerol lipase-beta (Homo sapiens) (UniProt Q8NCG7); assay: Inhibition of recombinant DAGLbeta expressed in HEK293 cells assessed as hydrolysis of 1-stearoyl-2-arachidonoyl-glycerol to 2-AG at 10 uM after 30 mins by LC-MS method; type: cell-based
T2 sequence (whole entry): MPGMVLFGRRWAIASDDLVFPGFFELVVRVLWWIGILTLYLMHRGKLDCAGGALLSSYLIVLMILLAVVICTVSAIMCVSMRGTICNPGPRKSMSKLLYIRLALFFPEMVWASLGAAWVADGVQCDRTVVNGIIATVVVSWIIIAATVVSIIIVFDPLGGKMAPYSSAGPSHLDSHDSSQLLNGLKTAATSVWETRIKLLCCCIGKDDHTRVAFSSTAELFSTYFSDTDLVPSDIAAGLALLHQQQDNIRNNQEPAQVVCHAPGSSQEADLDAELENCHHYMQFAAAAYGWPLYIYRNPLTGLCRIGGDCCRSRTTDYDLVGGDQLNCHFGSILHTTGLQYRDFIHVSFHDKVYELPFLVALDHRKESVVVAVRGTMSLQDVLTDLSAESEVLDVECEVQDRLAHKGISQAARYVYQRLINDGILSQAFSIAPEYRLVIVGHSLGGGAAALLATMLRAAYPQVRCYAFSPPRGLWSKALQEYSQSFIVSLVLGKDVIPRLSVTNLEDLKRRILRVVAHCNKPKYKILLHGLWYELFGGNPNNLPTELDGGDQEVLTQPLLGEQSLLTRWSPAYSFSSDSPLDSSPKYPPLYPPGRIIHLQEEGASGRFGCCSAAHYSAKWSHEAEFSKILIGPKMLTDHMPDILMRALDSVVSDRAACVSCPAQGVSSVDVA

Mus musculus [13] = assay: Inhibition of ABHD10 in C57B1/6J mouse brain membrane at 16 mg/kg, ip after 4 hrs by competitive activity-based protein profiling-MudPIT method; type: functional, organism-based; design: dose 16 mg/kg; procedure, shortened: as §1

Chain of Cannabinoid receptor 2 (Homo sapiens) (P34972 whole entry): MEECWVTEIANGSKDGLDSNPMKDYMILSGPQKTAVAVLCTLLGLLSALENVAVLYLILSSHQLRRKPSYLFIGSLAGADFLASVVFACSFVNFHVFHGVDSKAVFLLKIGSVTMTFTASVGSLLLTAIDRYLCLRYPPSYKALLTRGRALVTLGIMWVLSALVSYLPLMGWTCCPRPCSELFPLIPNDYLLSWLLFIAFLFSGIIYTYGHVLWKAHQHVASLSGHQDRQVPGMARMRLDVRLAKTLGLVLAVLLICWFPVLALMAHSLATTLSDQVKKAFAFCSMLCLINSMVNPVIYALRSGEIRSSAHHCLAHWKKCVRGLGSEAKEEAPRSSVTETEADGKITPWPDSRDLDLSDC

O=C(Oc1ccc([N+](=O)[O-])cc1)N1CCC(C(O)(c2ccc3c(c2)OCO3)c2ccc3c(c2)OCO3)CC1
active: inhibition (Mus musculus [3]) | inhibition (Mus musculus [6]) | Activity (Mus musculus [10])
inactive: Activity [1] | inhibition (Mus musculus [2]) | inhibition [4] | inhibition (Mus musculus [5]) | inhibition (Mus musculus [7]) | inhibition (Mus musculus [8]) | Activity (Mus musculus [9]) | inhibition (Mus musculus [11]) | inhibition [12] | inhibition (Mus musculus [13])
